Each structure is given as a SMILES string. pKi: −log10 of the molar value. Some results are limits rather than exact numbers.

We go through ten compounds from ChEMBL document CHEMBL1671834, “Novel 3-aryl indoles as progesterone receptor antagonists for uterine fibroids” (ACS Med Chem Lett, 2011).

Assay [1] deals with T1, Progesterone receptor (Homo sapiens) (UniProt P06401).
T1 sequence (whole entry): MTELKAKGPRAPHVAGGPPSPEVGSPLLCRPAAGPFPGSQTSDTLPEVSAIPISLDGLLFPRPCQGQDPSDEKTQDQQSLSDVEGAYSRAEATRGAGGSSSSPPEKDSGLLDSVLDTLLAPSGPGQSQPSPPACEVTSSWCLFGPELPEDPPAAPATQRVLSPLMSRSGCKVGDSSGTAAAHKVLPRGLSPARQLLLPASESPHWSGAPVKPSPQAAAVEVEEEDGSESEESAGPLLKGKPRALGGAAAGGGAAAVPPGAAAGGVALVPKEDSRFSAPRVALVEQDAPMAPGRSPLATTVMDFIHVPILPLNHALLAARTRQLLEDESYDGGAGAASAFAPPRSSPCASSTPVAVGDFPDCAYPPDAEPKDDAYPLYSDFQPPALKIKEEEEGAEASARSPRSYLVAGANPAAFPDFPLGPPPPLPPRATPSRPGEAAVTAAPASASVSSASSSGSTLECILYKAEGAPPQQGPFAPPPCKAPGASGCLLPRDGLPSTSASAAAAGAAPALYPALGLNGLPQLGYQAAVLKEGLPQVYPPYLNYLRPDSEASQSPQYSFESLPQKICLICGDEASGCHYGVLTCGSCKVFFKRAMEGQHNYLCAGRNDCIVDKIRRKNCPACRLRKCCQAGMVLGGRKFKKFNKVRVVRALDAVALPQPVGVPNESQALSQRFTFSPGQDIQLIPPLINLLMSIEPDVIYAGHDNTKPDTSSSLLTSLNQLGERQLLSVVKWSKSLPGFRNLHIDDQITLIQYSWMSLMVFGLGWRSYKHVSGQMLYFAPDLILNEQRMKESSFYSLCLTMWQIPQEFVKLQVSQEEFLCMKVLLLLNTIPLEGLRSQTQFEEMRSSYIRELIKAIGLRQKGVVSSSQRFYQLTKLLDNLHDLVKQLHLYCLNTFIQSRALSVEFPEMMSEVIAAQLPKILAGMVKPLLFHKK
As to the kind of experiment: Antagonist activity at human progesterone receptor expressed in HEK293 cells assessed as inhibition of […]-induced transcriptional activity by GRE-driven luciferase reporter gene assay relative to untreated control. It is filed as functional, cell-based. Also noted: concentration or dose not given beside the values. The following applies: concentration not given here. A digest of the protocol:
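Transcription assay in HEK293 cells cotransfected with full-length human receptor. Values are geometric means of at least duplicate determinations.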
(In general: A reporter such as luciferase makes a cellular process visible.)

Assay [2] has as its target T2, Mineralocorticoid receptor (Homo sapiens, UniProt P08235).
T2 sequence (P08235 whole entry): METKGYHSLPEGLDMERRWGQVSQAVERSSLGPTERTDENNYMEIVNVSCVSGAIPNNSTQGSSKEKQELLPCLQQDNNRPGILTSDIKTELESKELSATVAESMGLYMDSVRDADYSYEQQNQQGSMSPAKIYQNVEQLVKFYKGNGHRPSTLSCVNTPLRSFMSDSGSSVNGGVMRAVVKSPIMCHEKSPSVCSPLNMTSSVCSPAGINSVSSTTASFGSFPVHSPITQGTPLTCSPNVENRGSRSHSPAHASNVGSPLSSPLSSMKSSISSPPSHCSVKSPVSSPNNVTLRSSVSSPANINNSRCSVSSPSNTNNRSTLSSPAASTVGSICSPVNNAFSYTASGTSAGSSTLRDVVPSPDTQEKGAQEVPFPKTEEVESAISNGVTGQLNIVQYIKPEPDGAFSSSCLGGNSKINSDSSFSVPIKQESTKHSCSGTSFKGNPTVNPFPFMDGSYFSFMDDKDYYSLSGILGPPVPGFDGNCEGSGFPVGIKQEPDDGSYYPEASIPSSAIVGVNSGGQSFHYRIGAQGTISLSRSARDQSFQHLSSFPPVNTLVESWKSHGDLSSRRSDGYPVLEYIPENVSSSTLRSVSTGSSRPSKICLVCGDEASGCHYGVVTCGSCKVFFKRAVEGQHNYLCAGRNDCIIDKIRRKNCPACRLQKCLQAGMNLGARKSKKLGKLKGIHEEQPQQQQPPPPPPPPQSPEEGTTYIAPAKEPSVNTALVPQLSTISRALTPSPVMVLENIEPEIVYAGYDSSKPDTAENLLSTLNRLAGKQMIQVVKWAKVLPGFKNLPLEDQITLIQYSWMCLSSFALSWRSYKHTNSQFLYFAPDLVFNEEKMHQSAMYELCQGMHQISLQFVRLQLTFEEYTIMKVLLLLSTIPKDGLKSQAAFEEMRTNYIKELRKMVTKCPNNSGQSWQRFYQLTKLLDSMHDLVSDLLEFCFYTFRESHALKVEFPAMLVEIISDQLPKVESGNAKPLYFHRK
As to the kind of experiment: Displacement of [3H]methyltrienolone from human mineralocorticoid receptor expressed in HEK293 cells. It is filed as cell-based. A digest of the protocol:
(§1)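 Competitive binding to recombinant full-length human receptors against tritium-labelled standards. Values are geometric means of at least duplicate determinations.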
(In general: In a radioligand displacement assay an active substance lowers the binding of a labelled ligand.)

In assay [3] the target is T3, Progesterone receptor (Homo sapiens, UniProt P06401).
T3 sequence (P06401 whole entry): T1 sequence (whole entry)
The experiment in a line: Displacement of [3H]methyltrienolone from human progesterone receptor expressed in HEK293 cells. In kind it is cell-based. A digest of the protocol:
as §1

Assay [4] concerns the target T4, Androgen receptor (Homo sapiens, UniProt P10275).
T4 sequence (P10275 whole entry): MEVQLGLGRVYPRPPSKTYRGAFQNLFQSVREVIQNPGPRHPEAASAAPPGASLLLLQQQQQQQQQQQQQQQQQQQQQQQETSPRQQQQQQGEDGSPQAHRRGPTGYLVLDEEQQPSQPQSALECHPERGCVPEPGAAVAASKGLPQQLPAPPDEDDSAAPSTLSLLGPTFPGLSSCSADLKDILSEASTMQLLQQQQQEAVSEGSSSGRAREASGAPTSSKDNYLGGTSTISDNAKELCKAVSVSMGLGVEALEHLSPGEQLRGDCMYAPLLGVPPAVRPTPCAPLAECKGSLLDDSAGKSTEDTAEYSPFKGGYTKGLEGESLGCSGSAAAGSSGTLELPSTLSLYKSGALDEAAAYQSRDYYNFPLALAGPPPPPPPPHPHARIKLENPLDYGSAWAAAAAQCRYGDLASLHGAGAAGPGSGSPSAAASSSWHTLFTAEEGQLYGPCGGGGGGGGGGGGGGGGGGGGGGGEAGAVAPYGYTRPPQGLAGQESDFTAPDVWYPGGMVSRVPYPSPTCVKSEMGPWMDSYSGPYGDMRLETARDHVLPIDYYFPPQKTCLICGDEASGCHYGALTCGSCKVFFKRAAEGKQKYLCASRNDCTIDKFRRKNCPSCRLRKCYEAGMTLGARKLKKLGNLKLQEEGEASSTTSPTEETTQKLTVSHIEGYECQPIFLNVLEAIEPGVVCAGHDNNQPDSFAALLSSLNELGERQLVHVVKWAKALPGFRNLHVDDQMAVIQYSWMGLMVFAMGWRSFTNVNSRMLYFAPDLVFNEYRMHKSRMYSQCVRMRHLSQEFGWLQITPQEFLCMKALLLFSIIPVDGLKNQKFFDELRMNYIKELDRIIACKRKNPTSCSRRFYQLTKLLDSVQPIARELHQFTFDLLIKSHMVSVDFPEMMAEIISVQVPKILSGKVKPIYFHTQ
As to the kind of experiment: Displacement of [3H]methyltrienolone from human androgen receptor expressed in HEK293 cells. In kind it is cell-based.

With `CC(c1ccc(F)cc1)(c1c[nH]c2c(NS(C)(=O)=O)cccc12)C1CC1` (stereo not given), the inhibition (commonly the share of the control response that was lost under treatment) in assay [1] is 91.7%. Moreover, the negative logarithm of the Ki (pKi) – broadly, the Ki on a negative log10 scale, so that one unit is a factor of ten – was 9.19 in assay [2], 6.34 in assay [3] and 6.66 in assay [4].
For `COc1ccc(C(c2ccccc2)c2c[nH]c3ccccc23)cc1` (stereo not given) the same measures were 86.5%, 7.06, 6.32 and 7.16.
For `CC[C@H](C)n1cc(-c2ccc(C#N)cc2)c2ccc(NS(C)(=O)=O)cc21` the same measures were 96.8%, 6.00, 9.49 and 5.76.
In the same order, the values of `CC(C)n1cc(-c2ccc(C#N)c(F)c2)c2ccc(NS(C)(=O)=O)cc21` are 94.9%, 6.07, 9.67 and 6.19.
With `COc1cc(-c2cn(C(C)C)c3cc(NS(C)(=O)=O)ccc23)ccc1C#N`, the inhibition in assay [1] was 97.4%. In addition, the pKi was 5.86 in assay [2], 8.84 in assay [3] and 6.31 in assay [4].
As for `Cc1cc(-c2cn(C(C)C)c3cc(NS(C)(=O)=O)ccc23)ccc1C#N`, the inhibition in assay [1] turned out to be 95.8%. Moreover, the pKi in assay [2] was 6.90; in assay [3] it was 9.53; in assay [4] it was 6.39.
`Cn1cc(-c2ccc(C#N)cc2)c2ccc(NS(C)(=O)=O)cc21`: the inhibition in assay [1] was found to be 87.8%. For the same compound, the pKi was below 5.38 in assay [2], 7.55 in assay [3] and below 5.40 in assay [4].
In the same order, the values of `CC(C)n1cc(-c2ccc(C#N)cc2)c2ccc(NS(C)(=O)=O)cc21` are 96.2%, 5.83, 9.10 and below 5.41.
As to `CC[C@@H](C)n1cc(-c2ccc(C#N)cc2)c2ccc(NS(C)(=O)=O)cc21`, in assay [1], the inhibition was determined as 96.2%. The pKi in assay [2] was 5.84; in assay [3], 9.08; in assay [4] it was 5.59.
For `CCn1cc(-c2ccc(C#N)cc2)c2ccc(NS(C)(=O)=O)cc21` the same measures were 97%, 5.75, 8.37 and 5.59.
